Ends that are not written are not given here.
Tests used:
BK channels = conditions: wild type and calcium bowl mutant channels; ref Zakharov et al., 2005; cited from earlier work
[1] = target: Drosophila Slowpoke calcium-dependent potassium channel (dSlo) (Drosophila melanogaster, UniProt Q03720); assay: Inside-out patch recording of dSlo current with peptide on the cytoplasmic side; format: cell-based
How it was run: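 Inside-out patches came from CHO cells transfected with dSlo, in symmetrical 150 mM KCl, 0.5 mM HEDTA, 1 mM Mg²⁺, 10 mM HEPES pH 7.2, with 7 μM free Ca²⁺, at room temperature. Peptide was dissolved in the bath (cytoplasmic side). Patches were stepped from −80 to +140 mV; the mean current over the last 10 ms was normalized to the same patch before peptide. A Hill equation fit across concentrations gave IC50.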

dSlo = assay: Coimmunoprecipitation of Slobs with dSlo from CHO cell lysates, Western blot; format: binding, Drosophila; conditions: cotransfected CHO cells, anti-Slob immunoprecipitation
How it was run: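 Slobs were cotransfected with the channel into CHO cells (Ham's F-12, 10% FBS, penicillin/streptomycin) using Lipofectamine 2000. Lysis was 1 d later in Tris-HCl pH 7.5/NaCl/KCl/NaF/1% CHAPS buffer with DTT and protease inhibitors. The 16,000 g supernatant was incubated with anti-Slob for 2 h at 4°C, then protein A/G agarose overnight at 4°C, with four PBS washes. SDS-PAGE, nitrocellulose, anti-dSlo 1 h at RT, HRP anti-rabbit, ECL. Controls were blank vector and nontransfected cells.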

[2] = test system: dSloD5N5 (calcium bowl mutant of dSlo); format: cell-based, Drosophila
How it was run: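 CHO cells were cotransfected 1:1 (molar) with dSloD5N5 and Slob57 or truncation mutants using Lipofectamine 2000. Whole-cell recording was done 1 d later at room temperature with 2–4 MΩ pipettes, in symmetrical 150 mM KCl, 0.5 mM HEDTA, 2 mM MgCl₂, 10 mM HEPES pH 7.2, with 110 or 300 μM free Ca²⁺ in the pipette. Holding was −80 mV, then −120 mV afterward. 350-ms pulses were used for inactivation; 100-ms pulses gave G–V from peak tail currents and V1/2. Mean ± SEM, ANOVA/Bonferroni.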

Chain of Drosophila Slowpoke calcium-dependent potassium channel (dSlo) (Q03720 whole entry): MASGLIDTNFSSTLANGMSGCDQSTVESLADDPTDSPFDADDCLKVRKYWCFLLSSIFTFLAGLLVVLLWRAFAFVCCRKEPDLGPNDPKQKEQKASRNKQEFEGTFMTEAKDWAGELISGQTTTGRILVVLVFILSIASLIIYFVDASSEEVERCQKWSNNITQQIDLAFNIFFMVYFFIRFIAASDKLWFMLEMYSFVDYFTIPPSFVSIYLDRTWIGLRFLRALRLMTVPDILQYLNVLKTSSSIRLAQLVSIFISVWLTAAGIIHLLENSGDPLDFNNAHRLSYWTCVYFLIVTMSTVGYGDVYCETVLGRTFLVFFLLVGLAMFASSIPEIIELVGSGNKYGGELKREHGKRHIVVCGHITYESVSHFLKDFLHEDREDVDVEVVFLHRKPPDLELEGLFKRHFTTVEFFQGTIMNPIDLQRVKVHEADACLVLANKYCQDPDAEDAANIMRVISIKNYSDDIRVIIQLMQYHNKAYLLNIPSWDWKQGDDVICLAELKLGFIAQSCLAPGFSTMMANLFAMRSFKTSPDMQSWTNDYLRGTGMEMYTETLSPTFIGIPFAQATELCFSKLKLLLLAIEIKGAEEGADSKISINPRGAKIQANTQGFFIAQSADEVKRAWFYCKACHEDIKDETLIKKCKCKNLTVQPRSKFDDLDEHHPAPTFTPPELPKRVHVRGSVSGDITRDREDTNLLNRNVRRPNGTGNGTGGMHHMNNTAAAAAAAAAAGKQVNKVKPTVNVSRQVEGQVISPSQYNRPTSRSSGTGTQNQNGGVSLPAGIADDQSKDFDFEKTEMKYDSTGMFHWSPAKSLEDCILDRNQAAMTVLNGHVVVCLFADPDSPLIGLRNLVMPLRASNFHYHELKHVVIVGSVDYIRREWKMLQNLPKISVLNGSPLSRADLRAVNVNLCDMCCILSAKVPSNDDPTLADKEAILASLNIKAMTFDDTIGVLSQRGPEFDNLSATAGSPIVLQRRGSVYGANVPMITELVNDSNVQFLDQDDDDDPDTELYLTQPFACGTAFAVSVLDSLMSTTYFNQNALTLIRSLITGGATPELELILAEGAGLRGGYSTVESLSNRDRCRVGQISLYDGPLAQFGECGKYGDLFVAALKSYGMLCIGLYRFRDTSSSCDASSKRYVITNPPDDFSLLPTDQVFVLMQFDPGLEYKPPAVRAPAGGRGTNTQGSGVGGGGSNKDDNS

CC(=O)c1c(O)c(C)c(O)c(Cc2c(O)c3c(c(C(=O)/C=C/c4ccccc4)c2O)OC(C)(C)C=C3)c1O [mallotoxin]
Ca2+ dependence of the modulation of BK channels (BK channels): independent of Ca^2+ binding

MFKFNK [MFKFNK]
IC50 [1]: 31 µM
Kd [1]: 162 µM

B1: Slob57ΔN5: amino-terminal five residue–truncated Slob57 (deletion of residues 2–6) (protein)
chain: MAAQQQRIDNRNSAVTGHDPFVRPPVPEKKVRNIMKKLHKANGLKRSNSAIEFDVSALTAANRRQIYSSNRSASSEQDNSDLSEHSEKSPLVSARLDNLARLFFSKSMPAETGSRDTIDSVLTTRPNIKYQYSALDSGNGIVERSPRERAQREKALNATQEWIQGANGRYEVIAHLDEIGSRHGKNWFLVTDASVRTDRLQTLLPLPPDCVAFEDLPPNECAREILMELLGSLHHPYIYPVLDLGFLRNSSYNYACLVTPFNSRGSLKDLIYKAQWNEPWARKYTRKPNGLPVSQVQRLGRQILEALLFLKERGFPLHGHLHSGNVILQNGAARLSGLENGLLGLSSRINAVMWSRSVTEIENVDIVCFGHLLYEMCTGQELTTPKPSMRVLEMELQHYPQIGQTRKQILEILGLIFEPPSGVCPSVEDLVLCDLFRSIDLRELRGPCFSTIKPSLSRSTLNLLQAVKKRQCASLGHSLSEANSPCTPPSTPHDRRTGVLPAPYEVFRMY
binding to dSlo (coimmunoprecipitation) (dSlo): still bind to dSlo

B2: Slob57: ion channel auxiliary protein that binds to and modulates the Drosophila Slowpoke channel (dSlo) (protein)
chain: MFKFNKAAQQQRIDNRNSAVTGHDPFVRPPVPEKKVRNIMKKLHKANGLKRSNSAIEFDVSALTAANRRQIYSSNRSASSEQDNSDLSEHSEKSPLVSARLDNLARLFFSKSMPAETGSRDTIDSVLTTRPNIKYQYSALDSGNGIVERSPRERAQREKALNATQEWIQGANGRYEVIAHLDEIGSRHGKNWFLVTDASVRTDRLQTLLPLPPDCVAFEDLPPNECAREILMELLGSLHHPYIYPVLDLGFLRNSSYNYACLVTPFNSRGSLKDLIYKAQWNEPWARKYTRKPNGLPVSQVQRLGRQILEALLFLKERGFPLHGHLHSGNVILQNGAARLSGLENGLLGLSSRINAVMWSRSVTEIENVDIVCFGHLLYEMCTGQELTTPKPSMRVLEMELQHYPQIGQTRKQILEILGLIFEPPSGVCPSVEDLVLCDLFRSIDLRELRGPCFSTIKPSLSRSTLNLLQAVKKRQCASLGHSLSEANSPCTPPSTPHDRRTGVLPAPYEVFRMY
shift of the conductance–voltage relationship of dSloD5N5 ([2]; 100-ms test pulse, 110 μM free Ca2+): does not rightward shift
modulation of V1/2 of dSloD5N5 ([2]; 100-ms test pulse, 300 μM free Ca2+): not modulated
inactivation of dSloD5N5 ([2]; coexpression in CHO cells, whole cell, 110 μM free Ca2+, 350-ms test pulse): causes dSloD5N5 inactivation

B3: Slob57ΔN15: amino-terminal 15 residue–truncated Slob57 (deletion of residues 2–16) (protein)
chain: MNSAVTGHDPFVRPPVPEKKVRNIMKKLHKANGLKRSNSAIEFDVSALTAANRRQIYSSNRSASSEQDNSDLSEHSEKSPLVSARLDNLARLFFSKSMPAETGSRDTIDSVLTTRPNIKYQYSALDSGNGIVERSPRERAQREKALNATQEWIQGANGRYEVIAHLDEIGSRHGKNWFLVTDASVRTDRLQTLLPLPPDCVAFEDLPPNECAREILMELLGSLHHPYIYPVLDLGFLRNSSYNYACLVTPFNSRGSLKDLIYKAQWNEPWARKYTRKPNGLPVSQVQRLGRQILEALLFLKERGFPLHGHLHSGNVILQNGAARLSGLENGLLGLSSRINAVMWSRSVTEIENVDIVCFGHLLYEMCTGQELTTPKPSMRVLEMELQHYPQIGQTRKQILEILGLIFEPPSGVCPSVEDLVLCDLFRSIDLRELRGPCFSTIKPSLSRSTLNLLQAVKKRQCASLGHSLSEANSPCTPPSTPHDRRTGVLPAPYEVFRMY
binding to dSlo (coimmunoprecipitation) (dSlo): still bind to dSlo

Reference: publication PMC2151581 (The Journal of General Physiology, 2006)
